# Assay results from ChEMBL document CHEMBL1135739, “Radiolabeled amino acids for tumor imaging with PET: radiosynthesis and biological evaluation of 2-amino-3-[18F]fluoro-2-methylpropanoic acid and 3-[18F]fluoro-2-methyl-2-(methylamino)propanoic acid” (J Med Chem, 2002).
# “And” between values parts separate entries of the source, which are not always exact repeats. Identical values can stand only once.
# What was measured:
# [1] = species: Rattus norvegicus; assay: Radioactivity distribution in testis of normal fischer rat after injection of [18F]-fluoro-2-methyl-2-(methylamino)propanoic acid after 120 min.; assay type: ADME, organism-based; conditions: in vivo, 2 h
# Method in brief: (§1)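 Male Fischer 344 rats (200–250 g), fed ad libitum, under intramuscular ketamine:xylazine anesthesia, got ~85 μCi radiotracer in 0.3 mL sterile water by tail-vein catheter. Groups of four were killed at 5, 30, 60 or 120 min. Dissected tissues were weighed and gamma-counted with dose standards. Counts were decay-corrected and given as %ID/g, mean ± standard error. Tissues were compared by one-way ANOVA.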
# [2] = species: Rattus norvegicus; assay: Radioactivity distribution in testis of normal fischer rat after injection of [18F]-fluoro-2-methyl-2-(methylamino)propanoic acid after 30 min.; assay type: ADME, organism-based; conditions: in vivo, 0.5 h; method in brief: as §1
# [3] = species: Rattus norvegicus; assay: Radioactivity distribution in kidney of normal fischer rat after injection of [18F]-fluoro-2-methyl-2-(methylamino)propanoic acid after 120 min.; assay type: ADME, organism-based; conditions: in vivo, 2 h
# Method in brief: (§2)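 Normal male Fischer 344 rats (200–250 g), anesthetized with i.m. ketamine:xylazine (1:1), got ~85 μCi of tracer in 0.3 mL sterile water i.v. via tail-vein catheter. Groups of four were killed at 5, 30, 60 or 120 min. Tissues were weighed and gamma-counted against dose standards, and counts were decay-corrected to %ID/g. Results are mean ± standard error (n = 4), compared by one-way ANOVA.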
# [4] = species: Rattus norvegicus; assay: Radioactivity distribution in kidney of normal fischer rat after injection of [18F]-fluoro-2-methyl-2-(methylamino)propanoic acid after 30 min.; assay type: ADME, organism-based; conditions: in vivo, 0.5 h; method in brief: as §2
# [5] = species: Rattus norvegicus; assay: Radioactivity distribution in kidney of normal fischer rat after injection of [18F]-fluoro-2-methyl-2-(methylamino)propanoic acid after 5 min.; assay type: ADME, organism-based; conditions: in vivo; method in brief: as §2
# [6] = species: Rattus norvegicus; assay: Radioactivity distribution in kidney of normal fischer rat after injection of [18F]-fluoro-2-methyl-2-(methylamino)propanoic acid after 60 min.; assay type: ADME, organism-based; conditions: in vivo, 1 h; method in brief: as §2
# [7] = species: Rattus norvegicus; assay: Radioactivity distribution in pancreas of normal fischer rat after injection of [18F]-fluoro-2-methyl-2-(methylamino)propanoic acid after 120 min.; assay type: ADME, organism-based; conditions: in vivo, 2 h
# Method in brief: (§3)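 Male Fischer 344 rats (200–250 g), fed ad libitum, anesthetized with intramuscular ketamine:xylazine (1:1, 0.1 mL/100 g). About 85 μCi tracer in 0.3 mL sterile water was given by tail-vein catheter. Groups of four were killed at 5, 30, 60 or 120 min. Tissues were weighed and gamma-counted against dose standards, decay-corrected, and expressed as %ID/g (mean ± standard error).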
# [8] = species: Rattus norvegicus; assay: Radioactivity distribution in pancreas of normal fischer rat after injection of [18F]-fluoro-2-methyl-2-(methylamino)propanoic acid after 30 min.; assay type: ADME, organism-based; conditions: in vivo, 0.5 h; method in brief: as §3
# [9] = species: Rattus norvegicus; assay: Radioactivity distribution in blood of normal fischer rat after injection of [18F]-fluoro-2-methyl-2-(methylamino)propanoic acid after 120 min.; assay type: ADME, organism-based; conditions: in vivo, 2 h; method in brief: as §2
# [10] = species: Rattus norvegicus; assay: Radioactivity distribution in blood of normal fischer rat after injection of [18F]-fluoro-2-methyl-2-(methylamino)propanoic acid after 30 min.; assay type: ADME, organism-based; conditions: in vivo, 0.5 h; method in brief: as §2
# [11] = species: Rattus norvegicus; assay: Radioactivity distribution in blood of normal fischer rat after injection of [18F]-fluoro-2-methyl-2-(methylamino)propanoic acid after 5 min.; assay type: ADME, organism-based; conditions: in vivo; method in brief: as §2
# [12] = species: Rattus norvegicus; assay: Radioactivity distribution in blood of normal fischer rat after injection of [18F]-fluoro-2-methyl-2-(methylamino)propanoic acid after 60 min.; assay type: ADME, organism-based; conditions: in vivo, 1 h; method in brief: as §2
# [13] = species: Rattus norvegicus; assay: Radioactivity distribution in brain of normal fischer rat after injection of [18F]-fluoro-2-methyl-2-(methylamino)propanoic acid after 5 min.; assay type: ADME, organism-based; conditions: in vivo; method in brief: as §2
# [14] = species: Rattus norvegicus; assay: Radioactivity distribution in brain of normal fischer rat after injection of [18F]-fluoro-2-methyl-2-(methylamino)propanoic acid after 60 min.; assay type: ADME, organism-based; conditions: in vivo, 1 h; method in brief: as §2
# [15] = species: Rattus norvegicus; assay: Radioactivity distribution in muscle of normal fischer rat after injection of [18F]-fluoro-2-methyl-2-(methylamino)propanoic acid after 120 min.; assay type: ADME, organism-based, Muscle tissue; conditions: in vivo, 2 h; method in brief: as §3
# [16] = species: Rattus norvegicus; assay: Radioactivity distribution in muscle of normal fischer rat after injection of [18F]-fluoro-2-methyl-2-(methylamino)propanoic acid after 30 min.; assay type: ADME, organism-based, Muscle tissue; conditions: in vivo, 0.5 h; method in brief: as §3
# [17] = species: Rattus norvegicus; assay: Radioactivity distribution in brain of normal fischer rat after injection of [18F]-fluoro-2-methyl-2-(methylamino)propanoic acid after 30 min.; assay type: ADME, organism-based; conditions: in vivo, 0.5 h; method in brief: as §2
# [18] = species: Rattus norvegicus; assay: Radioactivity distribution in spleen of normal fischer rat after injection of [18F]-fluoro-2-methyl-2-(methylamino)propanoic acid after 120 min.; assay type: ADME, organism-based; conditions: in vivo, 2 h; method in brief: as §3
# [19] = species: Rattus norvegicus; assay: Radioactivity distribution in spleen of normal fischer rat after injection of [18F]-fluoro-2-methyl-2-(methylamino)propanoic acid after 30 min.; assay type: ADME, organism-based; conditions: in vivo, 0.5 h; method in brief: as §1
# [20] = species: Rattus norvegicus; assay: Radioactivity distribution in spleen of normal fischer rat after injection of [18F]-fluoro-2-methyl-2-(methylamino)propanoic acid after 5 min.; assay type: ADME, organism-based; conditions: in vivo; method in brief: as §1
# [21] = species: Rattus norvegicus; assay: Radioactivity distribution in spleen of normal fischer rat after injection of [18F]-fluoro-2-methyl-2-(methylamino)propanoic acid after 60 min.; assay type: ADME, organism-based; conditions: in vivo, 1 h; method in brief: as §1
# [22] = species: Rattus norvegicus; assay: Radioactivity distribution in lung of normal fischer rat after injection of [18F]-fluoro-2-methyl-2-(methylamino)propanoic acid after 120 min.; assay type: ADME, organism-based; conditions: in vivo, 2 h; method in brief: as §3
# [23] = species: Rattus norvegicus; assay: Radioactivity distribution in lung of normal fischer rat after injection of [18F]-fluoro-2-methyl-2-(methylamino)propanoic acid after 30 min.; assay type: ADME, organism-based; conditions: in vivo, 0.5 h; method in brief: as §3
smiles,measurement,setting,value
CNC(C)(C[18F])C(=O)O.Cl (stereo not drawn),ID/g,[1],0.06% and 0.08%
same,ID/g,[2],0.11%
same,ID/g,[3],1.36% and 1.59%
same,ID/g,[4],4.6%
same,ID/g,[5],8.12% and 9.33%
same,ID/g,[6],2.73% and 2.79%
same,ID/g,[7],2.88% and 1.74%
same,ID/g,[8],3%
same,ID/g,[9],0.1%
same,ID/g,[10],0.3%
same,ID/g,[11],0.61% and 0.69%
same,ID/g,[12],0.18% and 0.17%
same,ID/g,[13],0.04% and < 0.032%
same,ID/g,[14],0.03% and < 0.022%
same,ID/g,[15],0.13% and 0.16%
same,ID/g,[16],0.16%
same,ID/g,[17],0.04%
same,ID/g,[18],0.47% and 0.4%
same,ID/g,[19],0.75%
same,ID/g,[20],0.44% and 0.47%
same,ID/g,[21],0.68% and 0.45%
same,ID/g,[22],0.3% and 0.19%
same,ID/g,[23],0.5%
